S100A4 inh HTS: inhibitors of human S100A4 binding to myosin IIA peptide | 360,000 tested, 0.14% active | P26447 | AID 652163 | S100A4/TAMRA-MyoIIA peptide fluorescence polarization | inhibition, % at 10.7 µM;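 active means mean inhibition of at least 70% across replicates, with every replicate also reaching that level; inconclusive means mean inhibition reaches 70% but some replicates fall short; inactive means mean inhibition below 70%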
Target sequence (P26447 whole entry, looked up): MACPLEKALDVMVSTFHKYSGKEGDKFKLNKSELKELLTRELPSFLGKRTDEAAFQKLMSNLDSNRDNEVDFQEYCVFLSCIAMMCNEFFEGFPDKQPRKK
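Material: S100A4 monomer (human). Medium: Calcium-containing HEPES buffer, pH 7.2. Probe or stimulus: labelled myosin peptide probe, 5 nM. Compound dosing: one concentration per compound. Timing: polarization read 5 min after assay mix addition, stable 5–60 min. Benchmarks: DMSO as neutral control, TFP as positive control.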
XiGFP reactiv: reactivates the inactive X chromosome in mouse fibroblasts. XiGFP mouse fibroblasts, % GFP-positive cells imaging, 3 d; cells co-treated with 5-aza-dC sensitizer; scaled so ellipticine positive control = 100%. activation, % at 7.58 µM. 360,000 tested, 0.055% active;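 active means mean normalized replicate activation at least 10% and every replicate at or above 10%; inconclusive means only one of the two criteria met; inactive means mean below 10% and not all replicates reach 10%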;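 further: 0% = median of on-plate neutral control wells and 100% = ellipticine 6 µM median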
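Material: SV40-immortalized XiGFP fibroblast cells, line 68-5-11 | Buffer or medium: DMEM containing 5-aza-dC | Dosing: One concentration, pinned | Times: 3 d treatment, 15 min room-temperature fixation | Controls: Ellipticine 6 µM positive control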
Casp6 inh: inhibitors of human caspase-6; inhibition, % at 12.5 µM; P55212; purified caspase-6, Z-VEID-R110 cleavage fluorescence; 350,000 tested, 0.53% active;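 active means mean inhibition across replicates at least about 35%, with every replicate also reaching that limit, limit read from the data; inconclusive means only one of the two criteria met; inactive means neither criterion met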;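 further: 0% = median of neutral control wells and 100% = no fluorescence left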
RAD52 inh: RAD52 (human) annealing inhibition. inhibition, % at 18.7 µM. recombinant RAD52 DNA annealing, FRET fluorescence. AID 651710. P43351. 360,000 tested, 0.46% active;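 active means every replicate showing at least 50% inhibition; inconclusive means mean inhibition at least 50% but not in every replicate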
Target sequence (P43351 whole entry, looked up): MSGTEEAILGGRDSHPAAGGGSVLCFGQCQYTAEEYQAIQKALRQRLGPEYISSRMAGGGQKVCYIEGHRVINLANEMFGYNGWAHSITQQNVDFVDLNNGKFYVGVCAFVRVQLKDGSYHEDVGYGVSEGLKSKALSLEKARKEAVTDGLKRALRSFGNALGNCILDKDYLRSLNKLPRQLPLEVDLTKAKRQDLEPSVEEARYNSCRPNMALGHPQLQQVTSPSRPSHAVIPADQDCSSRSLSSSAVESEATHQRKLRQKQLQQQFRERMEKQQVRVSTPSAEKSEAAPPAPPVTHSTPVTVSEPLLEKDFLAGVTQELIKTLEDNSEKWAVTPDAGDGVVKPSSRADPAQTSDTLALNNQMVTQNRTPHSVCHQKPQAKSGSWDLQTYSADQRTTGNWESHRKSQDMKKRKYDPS
RAD54 branch: blocks human RAD54 Holliday junction branch migration. Q92698. AID 602329. 360,000 tested, 0.14% active. FAM/BHQ fluorescence. inhibition, % at 10.4 µM;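 active means mean normalized replicate activity at least 40 and at least half of replicates scoring 40 or more; inconclusive means only one of the two criteria met; inactive means mean below 40 and under half of replicates reaching 40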;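 further: 0% = median of neutral control wells and 100% = median of positive control wells; inhibitors cause a drop in the FAM fluorescence signal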
MLL AF4-AF9 inh: MLL-AF4/AF9 protein interaction inhibition; P42568; AlphaScreen, biotin-AF4 peptide binding to FLAG-AF9; inhibition, % at 10 µM; 350,000 tested, 0.47% active; AID 651704;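 active means every replicate reaching a set inhibition limit, whatever the replicate mean, cut at about 25% in these data; inconclusive means mean inhibition reaches that limit but some replicates miss it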;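 further: 0% = plate neutral control median and 100% = total signal loss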
RAD52 DNA ctr: counter-screen for RAD52 inhibitors: DNA binding compounds | shares compounds with RAD52 inh | Salmon sperm DNA/acridine orange FP displacement | AC50, µM | 1,000 tested, 8% active;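 active means fitted half-maximal concentration for signal loss at or below twice the highest dose tested, in every separate run, actives reach about 64 µM in these data; inconclusive means runs disagree, or flat partial signal loss, or poor fit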
* hit, by the source's call. Hits are enriched below; roughly 1.3% of the tested compounds scored in any of these assays.

Results for C[C@@H]1CN([C@@H](C)CO)C(=O)c2cc(-c3ccc(C#N)cc3)cnc2O[C@@H]1CN(C)CC1CC1 ?
XiGFP reactiv: 0

Results for CCCNc1nc2ccccc2n2c(C)nnc12 ?
S100A4 inh HTS: -5; XiGFP reactiv: 0; Casp6 inh: -63; RAD52 inh: 73*; RAD54 branch: -1; MLL AF4-AF9 inh: 0; RAD52 DNA ctr: inactive

How did OC(CN1CCCC1)Cn1ccc2ccccc21 (stereo not given) do in these assays?
S100A4 inh HTS: -4; XiGFP reactiv: 0; Casp6 inh: -40; RAD52 inh: 62*; RAD54 branch: 0; MLL AF4-AF9 inh: 22; RAD52 DNA ctr: inactive

How did FC(F)(F)c1ccc(CN2CCN(Cc3ccco3)CC2)cc1 do in these assays?
S100A4 inh HTS: -7; XiGFP reactiv: 0; Casp6 inh: 2; RAD52 inh: 97*; RAD54 branch: -8; MLL AF4-AF9 inh: 2; RAD52 DNA ctr: inactive

What do the screens show for `O=C(C[n+]1ccc(C(=O)N/N=C/c2ccc(OCc3ccccc3)cc2)cc1)c1ccccc1`?
S100A4 inh HTS: 2; Casp6 inh: 1; RAD52 inh: 3; RAD54 branch: 8; MLL AF4-AF9 inh: -22

How did C[C@H]1CCCCO[C@H](CN(C)Cc2ccc(C(=O)O)cc2)[C@@H](C)CN([C@@H](C)CO)C(=O)c2cc(NC(=O)Cc3ccccc3)ccc2O1 do in these assays?
S100A4 inh HTS: 6; XiGFP reactiv: 0; Casp6 inh: 0; RAD52 inh: -1; RAD54 branch: -2; MLL AF4-AF9 inh: -2

Results for CCN1CCN(c2cc(C)c3cc(NC(=S)N(CC)CC)ccc3n2)CC1 ?
S100A4 inh HTS: 3; XiGFP reactiv: 0; Casp6 inh: -88; RAD52 inh: 68*; MLL AF4-AF9 inh: 25*; RAD52 DNA ctr: inactive

Results for CN(C)CC/C=C1\c2cc(Cl)ccc2Sc2cc(F)c(F)cc21 ?
S100A4 inh HTS: -20; XiGFP reactiv: 0; Casp6 inh: -7; RAD52 inh: 62*; MLL AF4-AF9 inh: 31*; RAD52 DNA ctr: inactive

Results for CC1CCCN(C2=C(NS(=O)(=O)c3ccc(Br)cc3)C(=O)c3ccccc3C2=O)C1 (stereo not given) ?
S100A4 inh HTS: 3; XiGFP reactiv: 0; Casp6 inh: 0; RAD52 inh: -15; RAD54 branch: -8; MLL AF4-AF9 inh: -8

What do the screens show for `O=C(C[n+]1ccc2ccccc2c1)c1ccc2ccc3ccccc3c2c1`?
S100A4 inh HTS: 2; XiGFP reactiv: 0; Casp6 inh: -3; RAD52 inh: 90*; MLL AF4-AF9 inh: 15; RAD52 DNA ctr: inactive

How did CC(=O)N1CC2(C1)[C@H](c1ccccc1)[C@@H](CO)N2Cc1cccc(Cl)c1 do in these assays?
S100A4 inh HTS: 12; XiGFP reactiv: 0; Casp6 inh: 3; RAD52 inh: -13; MLL AF4-AF9 inh: -2

How did CCn1c(SCC(=O)Nc2ccc(C)cc2)nc2sc3c(c2c1=O)CCN(C)C3 do in these assays?
S100A4 inh HTS: -6; XiGFP reactiv: 0; Casp6 inh: 2; RAD52 inh: -22; RAD54 branch: 13; MLL AF4-AF9 inh: 8

What do the screens show for `Cc1noc(C)c1NC(=O)Nc1ccc2c(c1)C(=O)N([C@@H](C)CO)C[C@H](C)[C@@H](CN(C)S(C)(=O)=O)OCCCC[C@H](C)O2`?
S100A4 inh HTS: -23; XiGFP reactiv: 0; Casp6 inh: 1; RAD52 inh: -5; RAD54 branch: 13; MLL AF4-AF9 inh: -2

Results for COc1ccc(C(=O)Nc2ccc(S(=O)(=O)Nc3cnc4ccccc4n3)cc2)cc1 ?
S100A4 inh HTS: 12; XiGFP reactiv: 0; Casp6 inh: 2; RAD52 inh: -9; RAD54 branch: -3; MLL AF4-AF9 inh: -21

How did CC(C)C#Cc1ccc2c(c1)O[C@H](CN(C)C(=O)c1ccncc1)[C@@H](C)CN([C@@H](C)CO)S2(=O)=O do in these assays?
S100A4 inh HTS: 3; XiGFP reactiv: -1; Casp6 inh: 5; RAD52 inh: -5; RAD54 branch: -18; MLL AF4-AF9 inh: 3

How did COc1ccc(NC(=O)N(C)C[C@H]2OCCCC[C@H](C)Oc3ccc(NS(=O)(=O)c4cn(C)cn4)cc3C(=O)N([C@H](C)CO)C[C@@H]2C)cc1 do in these assays?
S100A4 inh HTS: 3; XiGFP reactiv: 0; Casp6 inh: -1; RAD52 inh: -23; RAD54 branch: -12; MLL AF4-AF9 inh: 0

Compound activity: PubChem BioAssay, Broad Institute
